According to ChEMBL document CHEMBL5696442, “Discovery of type II inhibitors of TGFβ-activated kinase 1 (TAK1) and mitogen-activated protein kinase kinase kinase kinase 2 (MAP4K2)” (J Med Chem, 2015):
Active and inactive are the calls of the source. No cut-off for these calls is given here.

Key:
[1] = biological target: Ribosomal protein S6 kinase alpha-2 (Homo sapiens) (UniProt Q15349); assay: Inhibition of RSK3 Protein Kinase Domain in human A-375 cells at 0.5 uM by KiNativ Profiling analysis relative to control; format: cell-based
Chain of Ribosomal protein S6 kinase alpha-2 (Homo sapiens) (Q15349 whole entry, the tested form may be a part): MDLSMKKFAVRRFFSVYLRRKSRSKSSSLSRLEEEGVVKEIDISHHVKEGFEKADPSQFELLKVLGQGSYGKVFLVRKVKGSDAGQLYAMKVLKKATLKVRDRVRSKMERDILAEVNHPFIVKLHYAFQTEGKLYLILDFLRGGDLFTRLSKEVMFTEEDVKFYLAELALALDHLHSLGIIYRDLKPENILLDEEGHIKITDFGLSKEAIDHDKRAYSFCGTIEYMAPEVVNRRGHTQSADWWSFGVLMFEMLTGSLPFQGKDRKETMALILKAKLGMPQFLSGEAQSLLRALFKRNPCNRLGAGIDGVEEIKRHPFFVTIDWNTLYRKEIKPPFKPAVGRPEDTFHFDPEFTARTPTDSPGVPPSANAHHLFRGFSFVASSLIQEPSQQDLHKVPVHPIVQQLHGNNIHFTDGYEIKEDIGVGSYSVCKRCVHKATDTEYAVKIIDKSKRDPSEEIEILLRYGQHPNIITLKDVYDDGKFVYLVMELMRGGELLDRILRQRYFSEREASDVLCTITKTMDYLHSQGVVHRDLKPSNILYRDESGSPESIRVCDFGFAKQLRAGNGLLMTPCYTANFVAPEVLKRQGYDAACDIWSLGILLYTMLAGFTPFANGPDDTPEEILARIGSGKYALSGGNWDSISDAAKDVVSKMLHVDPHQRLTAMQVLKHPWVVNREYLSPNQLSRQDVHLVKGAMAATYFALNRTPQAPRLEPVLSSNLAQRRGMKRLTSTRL
In short: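 Live A375 melanoma cells treated with compound at 5 or 0.5 μM, then lysed. Lysate kinases were labeled with a lysine-reactive ATP or ADP-biotin probe. Inhibition was read as protection of labeling sites from the probe.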

[2] = biological target: T1, Tyrosine-protein kinase ABL2 (Homo sapiens, UniProt P42684); assay: Inhibition of ARG Lys1 labeling site in human A-375 cells at 5 uM by KiNativ Profiling analysis relative to control; format: cell-based
T1 sequence (P42684 whole entry): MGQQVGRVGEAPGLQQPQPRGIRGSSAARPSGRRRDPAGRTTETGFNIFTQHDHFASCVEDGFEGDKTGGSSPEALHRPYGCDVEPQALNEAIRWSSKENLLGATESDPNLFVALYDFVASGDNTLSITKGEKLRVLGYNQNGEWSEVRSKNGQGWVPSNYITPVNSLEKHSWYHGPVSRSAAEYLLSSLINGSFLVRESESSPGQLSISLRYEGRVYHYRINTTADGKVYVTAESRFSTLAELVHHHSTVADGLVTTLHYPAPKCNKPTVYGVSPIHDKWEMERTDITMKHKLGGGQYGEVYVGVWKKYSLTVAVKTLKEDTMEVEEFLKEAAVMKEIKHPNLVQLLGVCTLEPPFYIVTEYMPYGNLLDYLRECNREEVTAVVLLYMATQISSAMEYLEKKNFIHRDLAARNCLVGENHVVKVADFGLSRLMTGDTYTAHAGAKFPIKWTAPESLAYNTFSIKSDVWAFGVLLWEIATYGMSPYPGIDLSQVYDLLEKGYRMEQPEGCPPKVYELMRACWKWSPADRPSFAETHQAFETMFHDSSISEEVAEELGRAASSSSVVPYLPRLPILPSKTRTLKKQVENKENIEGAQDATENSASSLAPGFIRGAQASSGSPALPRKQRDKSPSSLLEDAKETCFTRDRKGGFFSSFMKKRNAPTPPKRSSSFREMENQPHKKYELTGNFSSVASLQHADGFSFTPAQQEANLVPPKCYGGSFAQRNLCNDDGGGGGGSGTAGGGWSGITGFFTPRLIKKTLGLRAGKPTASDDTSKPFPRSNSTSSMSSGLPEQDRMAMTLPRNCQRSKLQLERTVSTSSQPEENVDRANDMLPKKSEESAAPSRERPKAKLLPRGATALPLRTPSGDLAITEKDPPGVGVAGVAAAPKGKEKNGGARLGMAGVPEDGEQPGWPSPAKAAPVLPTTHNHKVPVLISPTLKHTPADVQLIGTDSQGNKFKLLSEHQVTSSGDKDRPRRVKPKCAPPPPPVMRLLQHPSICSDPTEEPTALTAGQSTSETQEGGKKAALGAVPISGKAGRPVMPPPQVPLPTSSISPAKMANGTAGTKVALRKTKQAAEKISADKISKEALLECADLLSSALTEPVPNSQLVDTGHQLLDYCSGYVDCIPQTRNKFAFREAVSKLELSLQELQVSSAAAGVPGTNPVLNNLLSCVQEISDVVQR
In short: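 Intact A375 melanoma cells were treated with compound at 5 or 0.5 μM, then lysed. Lysate kinases were labeled with a lysine-reactive ATP or ADP-biotin probe (KiNativ). Inhibition is read as protection of each kinase labeling site from probe labeling.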

[3] = biological target: Serine/threonine-protein kinase MRCK beta (Homo sapiens) (UniProt Q9Y5S2); assay: Inhibition of MRCKb in human A-375 cells at 0.5 uM by KiNativ Profiling analysis relative to control; format: cell-based
Chain of Serine/threonine-protein kinase MRCK beta (Homo sapiens) (Q9Y5S2 whole entry): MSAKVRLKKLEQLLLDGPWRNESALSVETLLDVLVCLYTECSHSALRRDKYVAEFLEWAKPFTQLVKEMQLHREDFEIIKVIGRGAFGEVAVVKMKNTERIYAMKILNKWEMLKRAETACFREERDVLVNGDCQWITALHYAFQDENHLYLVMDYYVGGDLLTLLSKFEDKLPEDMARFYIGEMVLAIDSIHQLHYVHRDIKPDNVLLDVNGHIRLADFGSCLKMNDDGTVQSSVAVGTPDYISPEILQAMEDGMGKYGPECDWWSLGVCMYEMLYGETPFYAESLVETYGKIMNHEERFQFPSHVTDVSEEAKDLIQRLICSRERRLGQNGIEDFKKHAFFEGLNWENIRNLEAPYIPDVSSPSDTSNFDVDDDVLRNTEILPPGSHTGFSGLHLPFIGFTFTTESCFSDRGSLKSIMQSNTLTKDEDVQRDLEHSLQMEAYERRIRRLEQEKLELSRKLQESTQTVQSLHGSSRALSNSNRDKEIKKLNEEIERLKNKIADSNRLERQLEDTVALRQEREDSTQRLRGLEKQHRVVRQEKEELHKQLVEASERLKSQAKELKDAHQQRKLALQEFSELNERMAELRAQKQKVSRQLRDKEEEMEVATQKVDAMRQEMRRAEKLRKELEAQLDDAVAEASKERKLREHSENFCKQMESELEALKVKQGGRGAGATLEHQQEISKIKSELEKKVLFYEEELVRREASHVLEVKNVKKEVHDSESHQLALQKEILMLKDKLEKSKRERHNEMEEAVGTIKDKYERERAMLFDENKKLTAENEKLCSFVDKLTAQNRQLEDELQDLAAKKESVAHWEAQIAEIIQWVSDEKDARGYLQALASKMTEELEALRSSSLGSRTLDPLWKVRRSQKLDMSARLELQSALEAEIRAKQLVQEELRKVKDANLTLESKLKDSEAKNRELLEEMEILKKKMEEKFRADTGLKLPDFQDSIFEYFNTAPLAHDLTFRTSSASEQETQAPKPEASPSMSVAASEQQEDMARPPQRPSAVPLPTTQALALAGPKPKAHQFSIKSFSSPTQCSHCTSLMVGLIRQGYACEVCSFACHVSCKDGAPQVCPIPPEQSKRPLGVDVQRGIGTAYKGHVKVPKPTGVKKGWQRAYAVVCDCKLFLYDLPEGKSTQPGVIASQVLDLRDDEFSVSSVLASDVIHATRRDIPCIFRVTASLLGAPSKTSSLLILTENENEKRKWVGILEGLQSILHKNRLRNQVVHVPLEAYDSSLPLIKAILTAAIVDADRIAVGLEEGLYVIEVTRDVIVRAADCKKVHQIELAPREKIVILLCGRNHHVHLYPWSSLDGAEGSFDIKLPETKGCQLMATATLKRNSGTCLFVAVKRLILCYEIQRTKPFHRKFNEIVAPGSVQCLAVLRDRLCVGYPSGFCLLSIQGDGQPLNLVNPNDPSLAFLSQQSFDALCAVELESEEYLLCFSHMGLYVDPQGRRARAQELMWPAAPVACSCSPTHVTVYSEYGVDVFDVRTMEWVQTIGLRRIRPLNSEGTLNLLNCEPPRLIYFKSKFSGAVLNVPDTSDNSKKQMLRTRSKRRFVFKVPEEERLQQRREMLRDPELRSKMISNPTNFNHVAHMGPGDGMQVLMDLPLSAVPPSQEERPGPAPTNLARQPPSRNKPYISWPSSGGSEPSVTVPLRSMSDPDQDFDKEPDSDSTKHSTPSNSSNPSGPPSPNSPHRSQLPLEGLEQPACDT

[4] = biological target: T2, Kinase suppressor of Ras 1 (Homo sapiens) (UniProt Q8IVT5); assay: Inhibition of KSR1 ACT labeling site harbouring SKNVFYDNGK in human A-375 cells at 5 uM by KiNativ Profiling analysis relative to control; format: cell-based
T2 sequence (whole entry): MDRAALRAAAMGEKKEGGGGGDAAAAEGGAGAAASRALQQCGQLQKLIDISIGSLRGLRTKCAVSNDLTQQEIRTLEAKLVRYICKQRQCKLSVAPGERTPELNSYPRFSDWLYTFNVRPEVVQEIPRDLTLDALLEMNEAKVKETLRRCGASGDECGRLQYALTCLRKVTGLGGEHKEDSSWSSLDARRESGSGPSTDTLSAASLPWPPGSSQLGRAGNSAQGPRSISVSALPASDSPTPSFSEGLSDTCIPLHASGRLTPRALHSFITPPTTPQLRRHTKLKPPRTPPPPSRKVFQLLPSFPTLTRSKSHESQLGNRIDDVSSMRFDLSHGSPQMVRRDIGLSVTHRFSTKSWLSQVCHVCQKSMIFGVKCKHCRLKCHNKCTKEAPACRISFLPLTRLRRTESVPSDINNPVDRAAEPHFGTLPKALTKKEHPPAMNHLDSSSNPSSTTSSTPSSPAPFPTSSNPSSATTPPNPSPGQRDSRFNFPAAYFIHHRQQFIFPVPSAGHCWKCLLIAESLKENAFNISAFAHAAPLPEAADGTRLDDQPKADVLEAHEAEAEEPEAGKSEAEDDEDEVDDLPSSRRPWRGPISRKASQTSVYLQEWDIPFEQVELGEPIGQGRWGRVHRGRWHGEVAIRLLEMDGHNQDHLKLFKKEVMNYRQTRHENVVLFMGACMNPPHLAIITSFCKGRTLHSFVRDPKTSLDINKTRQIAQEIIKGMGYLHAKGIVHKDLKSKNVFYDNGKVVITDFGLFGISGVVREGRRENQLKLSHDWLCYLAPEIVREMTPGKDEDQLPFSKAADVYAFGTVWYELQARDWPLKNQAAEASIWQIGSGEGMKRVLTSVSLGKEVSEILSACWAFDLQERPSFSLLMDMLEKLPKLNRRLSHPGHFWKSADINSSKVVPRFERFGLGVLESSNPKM

[5] = biological target: T3, Serine/threonine-protein kinase Nek9 (Homo sapiens) (UniProt Q8TD19); assay: Inhibition of NEK9 Lys1 labeling site harbouring TEDDSLVVWKEVDLTR in human A-375 cells at 5 uM by KiNativ Profiling analysis relative to control; format: cell-based
T3 sequence (whole entry): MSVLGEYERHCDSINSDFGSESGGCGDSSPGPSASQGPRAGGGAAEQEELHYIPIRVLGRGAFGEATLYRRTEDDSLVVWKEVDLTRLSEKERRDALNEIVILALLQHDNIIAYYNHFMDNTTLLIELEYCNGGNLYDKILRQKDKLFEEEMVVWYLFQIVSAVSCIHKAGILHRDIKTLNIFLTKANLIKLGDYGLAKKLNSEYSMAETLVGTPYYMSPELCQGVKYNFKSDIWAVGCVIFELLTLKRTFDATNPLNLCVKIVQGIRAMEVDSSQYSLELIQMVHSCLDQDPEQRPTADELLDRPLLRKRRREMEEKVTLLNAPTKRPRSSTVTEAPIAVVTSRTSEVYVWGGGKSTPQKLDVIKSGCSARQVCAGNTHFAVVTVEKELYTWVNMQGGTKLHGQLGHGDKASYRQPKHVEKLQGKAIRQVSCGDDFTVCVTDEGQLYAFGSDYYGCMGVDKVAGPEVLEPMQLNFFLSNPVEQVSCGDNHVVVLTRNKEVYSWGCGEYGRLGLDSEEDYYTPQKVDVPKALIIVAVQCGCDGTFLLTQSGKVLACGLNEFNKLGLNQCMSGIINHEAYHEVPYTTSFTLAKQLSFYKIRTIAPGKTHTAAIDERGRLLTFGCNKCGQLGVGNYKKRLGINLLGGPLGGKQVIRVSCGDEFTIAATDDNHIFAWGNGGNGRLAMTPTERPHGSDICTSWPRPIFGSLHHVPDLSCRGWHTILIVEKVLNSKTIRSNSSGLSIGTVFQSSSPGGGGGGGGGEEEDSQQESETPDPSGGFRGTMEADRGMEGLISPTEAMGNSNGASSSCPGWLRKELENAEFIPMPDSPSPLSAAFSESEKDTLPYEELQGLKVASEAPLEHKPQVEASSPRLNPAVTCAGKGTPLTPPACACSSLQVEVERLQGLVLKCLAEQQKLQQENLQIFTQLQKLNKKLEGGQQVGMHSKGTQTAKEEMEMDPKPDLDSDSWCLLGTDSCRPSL

[6] = biological target: Cyclin-dependent kinase 18 (Homo sapiens) (UniProt Q07002); assay: Inhibition of PCTAIRE3 Lys1 labeling site harbouringSKLTENLVALKEIR in human A-375 cells at 5 uM by KiNativ Profiling analysis relative to control; format: cell-based
In short: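 Live A375 melanoma cells were treated with compound at 5 or 0.5 μM, then lysed. Lysates were labeled with a lysine-reactive ATP or ADP-biotin probe. Read-out was the compound's protection of kinase labeling sites from probe labeling (KiNativ).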

GEN2.2 = assay: Inhibition of CL097 induced JNK1/2 phosphorylation level in human GEN2.2 cells at 1 uM preincubated with compound for 1 hr followed by CL097 stimulation and measured after 30 mins by Western blot analysis; format: functional, cell-based
In short: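 Gen2.2 cells were pretreated with compound at 1 μM for 1 h, then stimulated with CL097 for 30 min. Lysates were analysed by Western blot for phosphorylation of p105, p38 and JNK1/2.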

[7] = biological target: TRAF2 and NCK-interacting protein kinase (Homo sapiens) (UniProt Q9UKE5); assay: Inhibition of ZC2/TNIK Lys1 labeling site in human A-375 cells at 5 uM by KiNativ Profiling analysis relative to control; format: cell-based
Chain of TRAF2 and NCK-interacting protein kinase (Homo sapiens) (Q9UKE5 whole entry, looked up): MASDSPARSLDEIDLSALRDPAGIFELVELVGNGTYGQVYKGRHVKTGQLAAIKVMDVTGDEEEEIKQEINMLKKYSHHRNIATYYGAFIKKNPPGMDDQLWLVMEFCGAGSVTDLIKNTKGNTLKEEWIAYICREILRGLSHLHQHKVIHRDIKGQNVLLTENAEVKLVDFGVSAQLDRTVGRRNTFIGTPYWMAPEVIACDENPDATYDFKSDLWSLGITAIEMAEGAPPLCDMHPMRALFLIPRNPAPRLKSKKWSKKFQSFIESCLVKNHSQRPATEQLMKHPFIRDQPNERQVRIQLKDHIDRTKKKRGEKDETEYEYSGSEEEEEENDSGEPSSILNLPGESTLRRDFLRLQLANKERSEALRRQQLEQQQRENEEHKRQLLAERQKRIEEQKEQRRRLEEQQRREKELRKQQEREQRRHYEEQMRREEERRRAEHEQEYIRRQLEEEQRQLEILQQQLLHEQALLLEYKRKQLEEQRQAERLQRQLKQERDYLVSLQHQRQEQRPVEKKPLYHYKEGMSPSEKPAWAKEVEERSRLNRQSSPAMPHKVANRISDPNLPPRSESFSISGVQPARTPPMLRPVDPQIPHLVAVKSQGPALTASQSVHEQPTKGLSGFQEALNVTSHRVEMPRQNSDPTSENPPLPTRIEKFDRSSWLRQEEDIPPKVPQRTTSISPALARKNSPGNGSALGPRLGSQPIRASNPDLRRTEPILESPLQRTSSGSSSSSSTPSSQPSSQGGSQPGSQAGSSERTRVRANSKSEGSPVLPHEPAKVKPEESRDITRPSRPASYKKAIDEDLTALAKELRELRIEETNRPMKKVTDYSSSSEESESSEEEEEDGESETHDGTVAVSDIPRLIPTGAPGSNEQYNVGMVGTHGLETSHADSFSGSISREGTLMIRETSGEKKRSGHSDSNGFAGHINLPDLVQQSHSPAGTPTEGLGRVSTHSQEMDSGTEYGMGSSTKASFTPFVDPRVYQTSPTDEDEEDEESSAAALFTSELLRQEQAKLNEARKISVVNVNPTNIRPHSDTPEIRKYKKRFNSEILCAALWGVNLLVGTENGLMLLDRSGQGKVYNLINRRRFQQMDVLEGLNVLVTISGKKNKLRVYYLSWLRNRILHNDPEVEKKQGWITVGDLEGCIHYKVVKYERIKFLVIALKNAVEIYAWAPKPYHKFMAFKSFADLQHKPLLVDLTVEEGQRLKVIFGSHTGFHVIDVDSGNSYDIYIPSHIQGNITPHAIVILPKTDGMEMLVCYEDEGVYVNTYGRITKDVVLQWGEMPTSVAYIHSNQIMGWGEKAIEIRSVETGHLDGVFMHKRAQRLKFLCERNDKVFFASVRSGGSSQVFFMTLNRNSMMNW

[8] = biological target: T1, Tyrosine-protein kinase ABL2; assay: Inhibition of ARG Lys1 labeling site in human Huh-7 cell lysate at 1 uM by KiNativ Profiling analysis relative to control; format: subcellular

Row | SMILES | inhibition [1] [%] | inhibition [2] [%] | inhibition [3] [%] | inhibition [4] [%] | inhibition [5] [%] | inhibition [6] [%] | inhibition (GEN2.2) | inhibition [7] [%] | inhibition [8] [%]
1 | CCN1CCN(Cc2ccc(NC(=O)c3ccc(C)c(Oc4ccnc5[nH]ccc45)c3)cc2C(F)(F)F)CC1 | 0.9 | 86.8 | -3 | 32.1 | -1.2 | 73.3 | Active | > 95 | –
2 | CNc1cc(Oc2cc(C(=O)Nc3cc(-n4cnc(C)c4)cc(C(F)(F)F)c3)ccc2C)ncn1 | – | – | – | – | – | – | inactive | – | 51.8
3 | CNc1cc(Oc2cc(C(=O)Nc3cc(N4CCN(C)CC4)cc(C(F)(F)F)c3)ccc2C)ncn1 | – | – | – | – | – | – | – | – | 48.4
4 | CCN1CCN(Cc2ccc(NC(=O)c3ccc(C)c(/C=C/c4cnc5[nH]ccc5c4OC)c3)cc2C(F)(F)F)CC1 | 3.2 | > 90 | 7.3 | 12.2 | 0.1 | 24.3 | – | > 95 | –
